According to PMC10925177 (bioRxiv, 2024):

What was measured:
GLP = molecular target: T1, GLP (Homo sapiens, UniProt Q9H9B1); assay: GLP radioactive methyltransferase assay; assay type: biochemical; settings: indicated concentrations, duplicate (Figure 4C)
T1 sequence (Q9H9B1 1-1298): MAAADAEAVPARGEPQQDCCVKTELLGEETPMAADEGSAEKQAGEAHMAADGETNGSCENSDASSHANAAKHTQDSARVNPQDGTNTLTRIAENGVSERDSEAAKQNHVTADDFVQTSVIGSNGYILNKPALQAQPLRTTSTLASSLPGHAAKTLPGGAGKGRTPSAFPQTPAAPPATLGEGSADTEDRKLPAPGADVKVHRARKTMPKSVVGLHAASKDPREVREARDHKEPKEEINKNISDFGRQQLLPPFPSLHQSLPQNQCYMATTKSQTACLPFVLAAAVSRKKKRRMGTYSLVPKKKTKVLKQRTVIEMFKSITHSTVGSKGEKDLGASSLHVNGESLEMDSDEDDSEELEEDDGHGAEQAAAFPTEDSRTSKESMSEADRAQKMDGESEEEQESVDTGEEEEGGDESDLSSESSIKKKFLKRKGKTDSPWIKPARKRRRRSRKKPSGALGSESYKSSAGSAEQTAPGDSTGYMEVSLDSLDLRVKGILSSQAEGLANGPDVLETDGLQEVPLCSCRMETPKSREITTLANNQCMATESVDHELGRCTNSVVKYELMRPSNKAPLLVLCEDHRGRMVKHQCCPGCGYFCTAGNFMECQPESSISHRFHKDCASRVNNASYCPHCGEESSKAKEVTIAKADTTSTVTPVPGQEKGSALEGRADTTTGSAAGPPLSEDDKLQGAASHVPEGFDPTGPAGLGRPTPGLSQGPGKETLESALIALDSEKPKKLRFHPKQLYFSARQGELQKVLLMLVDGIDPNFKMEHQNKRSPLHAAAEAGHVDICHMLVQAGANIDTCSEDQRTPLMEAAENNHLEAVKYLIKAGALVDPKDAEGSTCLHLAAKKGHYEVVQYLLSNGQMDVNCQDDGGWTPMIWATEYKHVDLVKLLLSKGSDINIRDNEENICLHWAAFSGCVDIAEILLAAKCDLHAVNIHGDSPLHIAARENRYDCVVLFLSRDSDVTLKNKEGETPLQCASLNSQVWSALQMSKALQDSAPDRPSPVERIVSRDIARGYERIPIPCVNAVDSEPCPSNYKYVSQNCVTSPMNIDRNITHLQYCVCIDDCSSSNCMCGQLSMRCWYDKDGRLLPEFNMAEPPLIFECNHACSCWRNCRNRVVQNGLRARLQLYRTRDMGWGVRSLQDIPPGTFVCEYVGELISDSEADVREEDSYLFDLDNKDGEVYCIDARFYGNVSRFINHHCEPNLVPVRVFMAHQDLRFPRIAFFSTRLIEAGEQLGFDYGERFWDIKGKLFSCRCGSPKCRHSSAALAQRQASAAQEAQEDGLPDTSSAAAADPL
Procedure, shortened: (§1)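 Enzyme activity was measured with a radioisotope-based MT HotSpot methyltransferase assay run by a contract laboratory. Test compounds were run at the indicated concentrations, in duplicate. Data are mean ± SD of the two duplicate experiments.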

EZH2 = EZH2 (Homo sapiens, UniProt Q15910); assay: Radioactive methyltransferase assay, EZH2; assay type: biochemical; settings: 10 μM compound
[1] = tested on: panel of 21 protein methyltransferases; assay: Selectivity panel, radioactive methyltransferase assays; assay type: biochemical; settings: 10 μM compound, duplicate
Procedure, shortened: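 The selectivity screen covered 21 protein methyltransferases in radioisotope-based MT HotSpot methyltransferase assays run by a contract laboratory. Test compound was at 10 μM. Each assay was run in duplicate and reported as mean ± SD of the two replicates.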

G9a mRNA = assay: RT-qPCR of G9a mRNA in H1299 cells; assay type: cell-based; settings: 3 μM, 24 h, normalized to DMSO
Procedure, shortened: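 H1299 cells were treated with DMSO or test compound at 3 μM for 24 h. Total RNA was extracted and reverse-transcribed to cDNA. qPCR used gene-specific primers for G9a and GLP, and a GAPDH primer set was included.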

G9a = molecular target: T2, G9a (Homo sapiens, UniProt Q96KQ7); assay: G9a radioactive methyltransferase assay; assay type: biochemical; settings: indicated concentrations, duplicate (Figure 4B)
T2 sequence (Q96KQ7 1-1210): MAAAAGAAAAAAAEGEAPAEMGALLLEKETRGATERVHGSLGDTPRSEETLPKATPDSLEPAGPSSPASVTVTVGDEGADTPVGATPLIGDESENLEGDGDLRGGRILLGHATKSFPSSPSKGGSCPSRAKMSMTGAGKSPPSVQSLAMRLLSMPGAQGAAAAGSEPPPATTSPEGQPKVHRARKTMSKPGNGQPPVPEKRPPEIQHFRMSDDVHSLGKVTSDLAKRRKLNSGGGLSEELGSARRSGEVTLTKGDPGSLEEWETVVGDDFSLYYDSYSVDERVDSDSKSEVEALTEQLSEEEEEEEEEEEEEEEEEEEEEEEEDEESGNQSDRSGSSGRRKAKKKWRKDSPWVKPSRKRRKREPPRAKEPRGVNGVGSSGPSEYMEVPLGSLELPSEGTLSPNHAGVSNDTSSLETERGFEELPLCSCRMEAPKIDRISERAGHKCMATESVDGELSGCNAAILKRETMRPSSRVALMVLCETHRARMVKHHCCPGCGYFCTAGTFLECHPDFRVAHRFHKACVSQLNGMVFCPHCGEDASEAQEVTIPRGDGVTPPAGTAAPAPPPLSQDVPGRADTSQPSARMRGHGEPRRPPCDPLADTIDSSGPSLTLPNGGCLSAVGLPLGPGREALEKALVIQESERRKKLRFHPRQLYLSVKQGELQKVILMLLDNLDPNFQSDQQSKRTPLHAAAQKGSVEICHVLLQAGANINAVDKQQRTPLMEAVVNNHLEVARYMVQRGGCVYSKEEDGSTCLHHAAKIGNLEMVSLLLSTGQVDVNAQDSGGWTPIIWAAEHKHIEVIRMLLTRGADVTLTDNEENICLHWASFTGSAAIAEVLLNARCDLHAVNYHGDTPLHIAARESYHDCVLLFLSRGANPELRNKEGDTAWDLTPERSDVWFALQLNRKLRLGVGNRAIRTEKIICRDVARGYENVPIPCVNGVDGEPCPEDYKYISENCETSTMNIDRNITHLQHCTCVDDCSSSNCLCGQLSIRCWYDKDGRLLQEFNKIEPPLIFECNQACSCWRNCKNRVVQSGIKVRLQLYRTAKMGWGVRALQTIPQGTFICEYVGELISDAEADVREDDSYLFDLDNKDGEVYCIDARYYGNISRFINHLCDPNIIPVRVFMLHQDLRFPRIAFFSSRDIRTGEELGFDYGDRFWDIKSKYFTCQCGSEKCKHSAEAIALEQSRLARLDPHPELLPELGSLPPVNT
Procedure, shortened: as §1

Sequence of EZH2 (Q15910 whole entry): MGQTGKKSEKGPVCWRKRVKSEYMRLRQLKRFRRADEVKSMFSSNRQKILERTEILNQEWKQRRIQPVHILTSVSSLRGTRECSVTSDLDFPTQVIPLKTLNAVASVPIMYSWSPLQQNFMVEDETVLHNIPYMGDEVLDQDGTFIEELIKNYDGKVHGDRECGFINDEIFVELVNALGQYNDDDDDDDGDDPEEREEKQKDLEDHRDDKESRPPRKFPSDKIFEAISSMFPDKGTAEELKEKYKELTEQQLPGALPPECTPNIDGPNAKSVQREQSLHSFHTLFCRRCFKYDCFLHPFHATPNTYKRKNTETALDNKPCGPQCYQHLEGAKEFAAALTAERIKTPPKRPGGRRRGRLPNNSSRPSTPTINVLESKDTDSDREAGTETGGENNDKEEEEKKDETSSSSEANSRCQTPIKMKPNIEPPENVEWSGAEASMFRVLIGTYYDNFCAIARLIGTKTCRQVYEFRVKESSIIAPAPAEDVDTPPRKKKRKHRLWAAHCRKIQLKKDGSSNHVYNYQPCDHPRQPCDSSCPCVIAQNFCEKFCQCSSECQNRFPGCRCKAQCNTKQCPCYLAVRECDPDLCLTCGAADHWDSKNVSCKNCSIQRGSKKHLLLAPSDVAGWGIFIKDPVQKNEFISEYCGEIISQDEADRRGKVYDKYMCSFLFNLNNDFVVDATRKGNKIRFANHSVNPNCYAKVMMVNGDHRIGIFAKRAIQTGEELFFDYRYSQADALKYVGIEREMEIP
Sequence of EZH2 (O75530 whole entry partner): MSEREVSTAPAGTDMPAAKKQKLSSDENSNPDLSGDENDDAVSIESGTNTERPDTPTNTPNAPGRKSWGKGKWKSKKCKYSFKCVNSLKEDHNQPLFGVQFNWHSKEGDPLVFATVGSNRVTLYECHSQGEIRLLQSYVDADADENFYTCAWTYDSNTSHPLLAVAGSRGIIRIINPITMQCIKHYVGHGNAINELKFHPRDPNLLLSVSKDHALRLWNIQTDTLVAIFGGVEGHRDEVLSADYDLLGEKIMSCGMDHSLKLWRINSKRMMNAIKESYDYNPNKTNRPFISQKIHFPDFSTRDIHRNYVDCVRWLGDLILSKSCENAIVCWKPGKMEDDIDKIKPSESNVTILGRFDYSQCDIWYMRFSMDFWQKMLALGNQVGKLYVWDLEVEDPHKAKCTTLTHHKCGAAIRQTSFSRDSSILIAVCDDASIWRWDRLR
Sequence of EZH2 (Q15022 whole entry partner): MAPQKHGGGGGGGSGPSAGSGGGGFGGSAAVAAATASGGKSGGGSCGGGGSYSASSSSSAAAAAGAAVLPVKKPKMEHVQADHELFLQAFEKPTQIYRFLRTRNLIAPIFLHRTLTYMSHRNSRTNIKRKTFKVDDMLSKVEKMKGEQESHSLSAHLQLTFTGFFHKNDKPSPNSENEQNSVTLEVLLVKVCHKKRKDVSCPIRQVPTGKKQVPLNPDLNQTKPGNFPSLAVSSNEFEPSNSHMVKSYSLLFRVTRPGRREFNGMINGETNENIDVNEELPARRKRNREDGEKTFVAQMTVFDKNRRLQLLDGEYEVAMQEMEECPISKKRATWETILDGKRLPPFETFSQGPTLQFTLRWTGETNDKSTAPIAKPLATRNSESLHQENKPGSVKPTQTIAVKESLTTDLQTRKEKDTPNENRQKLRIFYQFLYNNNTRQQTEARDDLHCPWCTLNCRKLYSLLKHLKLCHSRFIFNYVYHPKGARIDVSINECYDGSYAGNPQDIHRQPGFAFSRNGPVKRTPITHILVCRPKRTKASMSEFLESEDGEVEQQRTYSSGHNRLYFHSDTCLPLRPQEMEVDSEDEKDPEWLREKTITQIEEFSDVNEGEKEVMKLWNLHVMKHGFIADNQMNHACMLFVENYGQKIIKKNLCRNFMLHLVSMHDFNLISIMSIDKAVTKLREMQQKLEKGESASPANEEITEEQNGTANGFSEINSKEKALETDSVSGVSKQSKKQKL
Sequence of EZH2 (Q09028 whole entry partner): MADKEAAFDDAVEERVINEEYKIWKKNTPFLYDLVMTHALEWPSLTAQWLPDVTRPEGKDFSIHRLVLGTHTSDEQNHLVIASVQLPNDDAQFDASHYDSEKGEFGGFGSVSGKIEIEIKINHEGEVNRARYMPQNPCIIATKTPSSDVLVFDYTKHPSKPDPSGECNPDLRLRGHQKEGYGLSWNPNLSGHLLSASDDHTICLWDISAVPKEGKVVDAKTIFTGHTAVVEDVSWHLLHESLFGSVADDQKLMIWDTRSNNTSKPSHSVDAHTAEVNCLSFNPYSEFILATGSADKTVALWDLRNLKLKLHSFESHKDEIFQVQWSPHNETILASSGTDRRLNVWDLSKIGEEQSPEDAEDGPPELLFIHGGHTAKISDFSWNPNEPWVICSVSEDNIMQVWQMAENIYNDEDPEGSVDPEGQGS
Sequence of EZH2 (Q6ZN18 whole entry partner): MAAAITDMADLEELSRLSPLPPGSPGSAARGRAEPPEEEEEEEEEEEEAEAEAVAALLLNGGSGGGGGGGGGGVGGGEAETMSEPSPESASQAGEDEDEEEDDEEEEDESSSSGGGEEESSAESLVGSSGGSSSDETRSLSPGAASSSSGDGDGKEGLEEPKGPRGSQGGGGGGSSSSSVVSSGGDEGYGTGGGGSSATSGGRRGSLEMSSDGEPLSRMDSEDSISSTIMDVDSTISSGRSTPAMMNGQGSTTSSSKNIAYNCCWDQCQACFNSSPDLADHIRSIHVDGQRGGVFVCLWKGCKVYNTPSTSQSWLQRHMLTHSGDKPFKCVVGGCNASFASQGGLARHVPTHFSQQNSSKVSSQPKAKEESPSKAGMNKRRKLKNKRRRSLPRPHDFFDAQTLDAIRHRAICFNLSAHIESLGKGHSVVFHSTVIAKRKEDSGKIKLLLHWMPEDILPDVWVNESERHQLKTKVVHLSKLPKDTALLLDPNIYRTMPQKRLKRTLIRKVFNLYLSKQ

Compound: COc1cc2c(NC3CCN(CCCC(=O)NCCCCCCCCCCCC(=O)N[C@H](C(=O)N4C[C@H](O)C[C@H]4C(=O)NCc4ccc(-c5scnc5C)cc4)C(C)(C)C)CC3)nc(N3CCC(F)(F)CC3)nc2cc1OCCCN1CCCC1 [Compound 10, (2S,4R)-1-((S)-2-(12-(4-(4-((2-(4,4-difluoropiperidin-1-yl)-6-methoxy-7-(3-(pyrrolidin-1-yl)propoxy)quinazolin-4-yl)amino)piperidin-1-yl)butanamido)dodecanamido)-3,3-dimethylbutanoyl)-4-hydroxy-N-(4-(4-methylthiazol-5-yl)benzyl)pyrrolidine-2-carboxamide]
- inhibition of GLP enzymatic activity (GLP): similarly inhibited
- inhibition of EZH2 (EZH2): moderately inhibited
- inhibition of panel methyltransferases [1]: ≤ 50%
- mRNA levels of G9a (G9a mRNA): did not significantly alter
- inhibition of G9a enzymatic activity (G9a): similarly inhibited
